Assay results reported in ChEMBL document CHEMBL1150793, “In vitro susceptibilities of 217 clinical isolates of zygomycetes to conventional and new antifungal agents” (2007).
Values after ≈ are worked out from the molar mass of the structure shown. Active and inactive are the calls of the source. The rule behind the calls is not given here.

What was measured:
Rhizopus [1] = assay: Antimicrobial activity against Rhizopus sp. after 24 hrs; format: functional
How it was run: (§1)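 Broth microdilution of clinical isolates following CLSI M38-A for filamentous fungi. The polyene and echinocandin agents were tested in antibiotic medium 3, and the other agents in RPMI 1640. Plates were incubated 24 h at 35°C and end points read visually. The echinocandin end point was the minimal effective concentration (MEC); the others were MICs.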

Rhizopus arrhizus [2] = assay: Antimicrobial activity against Rhizopus arrhizus after 24 hrs; format: functional
How it was run: (§2)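 Clinical zygomycete isolates tested by broth microdilution in microtiter format, in essential agreement with CLSI M38-A for filamentous fungi. The polyene and echinocandin were tested in antibiotic medium 3, and the other agents in RPMI 1640. Plates were incubated for 24 h at 35°C, and end points were read visually. The echinocandin end point was taken as the minimal effective concentration.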

[3] = system: Rhizopus microsporus var. rhizopodiformis; assay: Antimicrobial activity against Rhizopus microsporus var. rhizopodiformis after 24 hrs; format: functional; how it was run: as §1
Mucor [4] = assay: Antimicrobial activity against Mucor sp. after 24 hrs; format: functional; how it was run: as §1
Absidia [5] = assay: Antimicrobial activity against Absidia sp. after 24 hrs; format: functional, organism-based; how it was run: as §2
Mucor circinelloides [6] = assay: Antimicrobial activity against Mucor circinelloides after 24 hrs; format: functional; how it was run: as §2
Rhizomucor [7] = assay: Antimicrobial activity against Rhizomucor sp. after 24 hrs; format: functional; how it was run: as §2
Lichtheimia corymbifera [8] = assay: Antimicrobial activity against Absidia corymbifera after 24 hrs; format: functional; how it was run: as §2
Cunninghamella [9] = assay: Antimicrobial activity against Cunninghamella sp. after 24 hrs; format: functional; how it was run: as §2
Apophysomyces elegans [10] = assay: Antimicrobial activity against Apophysomyces elegans after 24 hrs; format: functional; how it was run: as §2
Rhizopus [11] = assay: Antimicrobial activity against Rhizopus sp. assessed as percent of susceptible isolates after 24 hrs; format: functional
Rhizopus arrhizus [12] = assay: Antimicrobial activity against Rhizopus arrhizus assessed as percent of susceptible isolates after 24 hrs; format: functional
[13] = system: Rhizopus microsporus var. rhizopodiformis; assay: Antimicrobial activity against Rhizopus microsporus var. rhizopodiformis assessed as percent of susceptible isolates after 24 hrs; format: functional
Mucor [14] = assay: Antimicrobial activity against Mucor sp. after assessed as percent of susceptible isolates after 24 hrs; format: functional
Mucor circinelloides [15] = assay: Antimicrobial activity against Mucor circinelloides assessed as percent of susceptible isolates after 24 hrs; format: functional
Cunninghamella [16] = assay: Antimicrobial activity against Cunninghamella sp. assessed as percent of susceptible isolates after 24 hrs; format: functional
Rhizomucor [17] = assay: Antimicrobial activity against Rhizomucor sp. assessed as percent of susceptible isolates after 24 hrs; format: functional
Absidia [18] = assay: Antimicrobial activity against Absidia sp. assessed as percent of susceptible isolates after 24 hrs; format: functional
Lichtheimia corymbifera [19] = assay: Antimicrobial activity against Absidia corymbifera assessed as percent of susceptible isolates after 24 hrs; format: functional
Apophysomyces elegans [20] = assay: Antimicrobial activity against Apophysomyces elegans assessed as percent of susceptible isolates after 24 hrs; format: functional
[21] = system: Rhizopus microsporus var. microsporus; assay: Antimicrobial activity against Rhizopus microsporus var. microsporus assessed as percent of susceptible isolates after 24 hrs; format: functional

For `CC(=O)N1CCN(c2ccc(OCC3COC(Cn4ccnc4)(c4ccc(Cl)cc4Cl)O3)cc2)CC1` (configuration not stated) [KETOCONAZOLE], the MIC50 (Rhizopus [1]) was 1 µg/mL (≈ 1.88 µM), the Activity (Rhizopus arrhizus [2]) was “inactive” and the Activity [3] was “inactive”. The Activity (Mucor [4]) was “inactive”, the Activity (Absidia [5]) was “inactive” and the Activity (Mucor circinelloides [6]) was “inactive”. The Activity (Rhizomucor [7]) was “inactive”, the Activity (Lichtheimia corymbifera [8]) was “inactive” and the Activity (Cunninghamella [9]) was “inactive”. For the same compound, the Activity (Apophysomyces elegans [10]) was “inactive”, the Activity (Rhizopus [11]) was 83% and the Activity (Rhizopus arrhizus [12]) was 0%. The Activity [13] was 0%, the Activity (Mucor [14]) was 33% and the Activity (Mucor circinelloides [15]) was 0%. It also gave an Activity (Cunninghamella [16]) of 0%.

In the case of `CC[C@H](C)C[C@H](C)CCCCCCCCC(=O)N[C@H]1C[C@@H](O)[C@@H](NCCN)NC(=O)[C@@H]2[C@@H](O)CCN2C(=O)[C@H]([C@H](O)CCN)NC(=O)[C@H]([C@H](O)[C@@H](O)c2ccc(O)cc2)NC(=O)[C@@H]2C[C@@H](O)CN2C(=O)[C@H]([C@@H](C)O)NC1=O` [CASPOFUNGIN], the MIC50 (Rhizopus [1]) is reported as > 16 µg/mL, the MIC90 (Rhizopus [1]) is reported as > 16 µg/mL and the MIC50 (Rhizopus arrhizus [2]) is reported as > 16 µg/mL. The MIC50 [3] was > 16 µg/mL, the MIC50 (Mucor [4]) was > 16 µg/mL and the MIC90 (Mucor [4]) was > 16 µg/mL. The Activity (Absidia [5]) was “inactive”, the Activity (Mucor circinelloides [6]) was “inactive” and the Activity (Rhizomucor [7]) was “inactive”. For the same compound, the Activity (Lichtheimia corymbifera [8]) was “inactive”, the Activity (Cunninghamella [9]) was “inactive” and the Activity (Apophysomyces elegans [10]) was “inactive”. It also gave an Activity (Rhizopus [11]) of 0%, an Activity (Rhizopus arrhizus [12]) of 0% and an Activity [13] of 0%. For the same compound, the Activity (Mucor [14]) was 0%, the Activity (Mucor circinelloides [15]) was 0% and the Activity (Rhizomucor [17]) was 0%. For the same compound, the Activity (Absidia [18]) was 0%, the Activity (Lichtheimia corymbifera [19]) was 0% and the Activity (Cunninghamella [16]) was 0%. The Activity (Apophysomyces elegans [20]) was 0%.

In the case of `C[C@@H]1[C@H](O)[C@@H](C)/C=C/C=C/C=C/C=C/C=C/C=C/C=C/[C@H](O[C@@H]2O[C@H](C)[C@@H](O)[C@H](N)[C@@H]2O)C[C@@H]2O[C@](O)(C[C@@H](O)C[C@@H](O)[C@H](O)CC[C@@H](O)C[C@@H](O)CC(=O)O[C@H]1C)C[C@H](O)[C@H]2C(=O)O` [AMPHOTERICIN B], the MIC50 (Rhizopus [1]) is reported as 0.25 µg/mL (≈ 0.271 µM), the MIC90 (Rhizopus [1]) is reported as 0.5 µg/mL (≈ 0.541 µM) and the MIC50 (Rhizopus arrhizus [2]) is reported as 0.25 µg/mL (≈ 0.271 µM). For the same compound, the MIC90 (Rhizopus arrhizus [2]) was 0.25 µg/mL (≈ 0.271 µM), the MIC50 [3] was 0.25 µg/mL (≈ 0.271 µM) and the MIC90 [3] was 0.25 µg/mL (≈ 0.271 µM). The MIC50 (Mucor [4]) was 0.25 µg/mL (≈ 0.271 µM), the MIC90 (Mucor [4]) was 0.5 µg/mL (≈ 0.541 µM) and the Activity (Absidia [5]) was “inactive”. The MIC50 (Mucor circinelloides [6]) was 0.25 µg/mL (≈ 0.271 µM), the MIC50 (Rhizomucor [7]) was 0.125 µg/mL (≈ 0.135 µM) and the MIC50 (Lichtheimia corymbifera [8]) was 0.25 µg/mL (≈ 0.271 µM). The MIC50 (Cunninghamella [9]) was 1 µg/mL (≈ 1.08 µM), the MIC50 (Apophysomyces elegans [10]) was 0.125 µg/mL (≈ 0.135 µM) and the Activity (Rhizopus [11]) was 100%. For the same compound, the Activity (Rhizopus arrhizus [12]) was 100%, the Activity [13] was 100% and the Activity [21] was 100%. For the same compound, the Activity (Mucor [14]) was 94%, the Activity (Mucor circinelloides [15]) was 100% and the Activity (Rhizomucor [17]) was 100%. The Activity (Absidia [18]) was 100%, the Activity (Lichtheimia corymbifera [19]) was 100% and the Activity (Cunninghamella [16]) was 63%. The Activity (Apophysomyces elegans [20]) was 100%.

Compound `CC[C@@H]([C@H](C)O)n1ncn(-c2ccc(N3CCN(c4ccc(OC[C@@H]5CO[C@@](Cn6cncn6)(c6ccc(F)cc6F)C5)cc4)CC3)cc2)c1=O` [POSACONAZOLE] has an MIC50 (Rhizopus [1]) of 0.25 µg/mL (≈ 0.357 µM), an MIC90 (Rhizopus [1]) of 1 µg/mL (≈ 1.43 µM) and an MIC50 (Rhizopus arrhizus [2]) of 0.25 µg/mL (≈ 0.357 µM). The MIC90 (Rhizopus arrhizus [2]) was 1 µg/mL (≈ 1.43 µM), the MIC50 [3] was 0.25 µg/mL (≈ 0.357 µM) and the MIC50 (Mucor [4]) was 0.5 µg/mL (≈ 0.713 µM). For the same compound, the MIC90 (Mucor [4]) was 2 µg/mL (≈ 2.85 µM), the Activity (Absidia [5]) was “inactive” and the Activity (Mucor circinelloides [6]) was “inactive”. For the same compound, the Activity (Rhizomucor [7]) was “inactive”, the Activity (Lichtheimia corymbifera [8]) was “inactive” and the MIC50 (Cunninghamella [9]) was 0.5 µg/mL (≈ 0.713 µM). It also gave an MIC50 (Apophysomyces elegans [10]) of 0.03 µg/mL (≈ 0.0428 µM), an Activity (Rhizopus [11]) of 80% and an Activity (Rhizopus arrhizus [12]) of 64%. It also gave an Activity [13] of 78%, an Activity (Mucor [14]) of 70% and an Activity (Mucor circinelloides [15]) of 0%. It also gave an Activity (Rhizomucor [17]) of 67%, an Activity (Absidia [18]) of 100% and an Activity (Lichtheimia corymbifera [19]) of 100%. The Activity (Cunninghamella [16]) was 75% and the Activity (Apophysomyces elegans [20]) was 83%.

In the case of `C[C@@H](c1ncncc1F)[C@](O)(Cn1cncn1)c1ccc(F)cc1F` [VORICONAZOLE], the MIC50 (Rhizopus [1]) is reported as 8 µg/mL (≈ 22.9 µM), the MIC90 (Rhizopus [1]) is reported as > 8 µg/mL and the MIC50 (Rhizopus arrhizus [2]) is reported as > 8 µg/mL. For the same compound, the Antimicrobial activity [3] was “inactive”, the MIC50 (Mucor [4]) was > 8 µg/mL and the MIC90 (Mucor [4]) was > 8 µg/mL. For the same compound, the Activity (Absidia [5]) was “inactive”, the Activity (Mucor circinelloides [6]) was “inactive” and the Activity (Rhizomucor [7]) was “inactive”. For the same compound, the Activity (Lichtheimia corymbifera [8]) was “inactive”, the MIC50 (Cunninghamella [9]) was > 8 µg/mL and the MIC90 (Cunninghamella [9]) was > 8 µg/mL. It also gave an Activity (Rhizopus [11]) of 5%, an Activity (Rhizopus arrhizus [12]) of 0% and an Activity [13] of 0%. It also gave an Activity (Mucor [14]) of 0%, an Activity (Mucor circinelloides [15]) of 0% and an Activity (Rhizomucor [17]) of 0%. For the same compound, the Activity (Absidia [18]) was 0%, the Activity (Lichtheimia corymbifera [19]) was 0% and the Activity (Cunninghamella [16]) was 10%. It also gave an Activity (Apophysomyces elegans [20]) of 100%.

`OC(Cn1cncn1)(Cn1cncn1)c1ccc(F)cc1F` [FLUCONAZOLE] was tested, and the MIC50 (Rhizopus [1]) was > 64 µg/mL, the MIC90 (Rhizopus [1]) was > 64 µg/mL and the Activity (Rhizopus arrhizus [2]) was “inactive”. For the same compound, the Antimicrobial activity [3] was “inactive”, the MIC50 (Mucor [4]) was > 64 µg/mL and the Activity (Absidia [5]) was “inactive”. The Activity (Mucor circinelloides [6]) was “inactive”, the Activity (Rhizomucor [7]) was “inactive” and the Activity (Lichtheimia corymbifera [8]) was “inactive”. For the same compound, the Activity (Cunninghamella [9]) was “inactive”, the Activity (Apophysomyces elegans [10]) was “inactive” and the Activity (Rhizopus [11]) was 0%. It also gave an Activity (Rhizopus arrhizus [12]) of 0%, an Activity [13] of 0% and an Activity (Mucor [14]) of 0%. The Activity (Mucor circinelloides [15]) was 0%, the Activity (Rhizomucor [17]) was 0% and the Activity (Cunninghamella [16]) was 0%. The Activity (Apophysomyces elegans [20]) was 0%.

For `CCC(C)n1ncn(-c2ccc(N3CCN(c4ccc(OC[C@H]5CO[C@](Cn6cncn6)(c6ccc(Cl)cc6Cl)O5)cc4)CC3)cc2)c1=O` (some centres not stated) [ITRACONAZOLE], the MIC50 (Rhizopus [1]) was 0.5 µg/mL (≈ 0.709 µM), the MIC90 (Rhizopus [1]) was 4 µg/mL (≈ 5.67 µM) and the MIC50 (Rhizopus arrhizus [2]) was 0.5 µg/mL (≈ 0.709 µM). The MIC50 [3] was 0.5 µg/mL (≈ 0.709 µM), the MIC50 (Mucor [4]) was 0.5 µg/mL (≈ 0.709 µM) and the MIC90 (Mucor [4]) was > 8 µg/mL. The Activity (Absidia [5]) was “inactive”, the Activity (Mucor circinelloides [6]) was “inactive” and the Activity (Rhizomucor [7]) was “inactive”. For the same compound, the Activity (Lichtheimia corymbifera [8]) was “inactive”, the MIC50 (Cunninghamella [9]) was 1 µg/mL (≈ 1.42 µM) and the MIC50 (Apophysomyces elegans [10]) was 0.125 µg/mL (≈ 0.177 µM). It also gave an Activity (Rhizopus [11]) of 62%, an Activity (Rhizopus arrhizus [12]) of 50% and an Activity [13] of 60%. For the same compound, the Activity [21] was 0%, the Activity (Mucor [14]) was 57% and the Activity (Mucor circinelloides [15]) was 0%. It also gave an Activity (Rhizomucor [17]) of 67%, an Activity (Absidia [18]) of 50% and an Activity (Lichtheimia corymbifera [19]) of 100%. It also gave an Activity (Cunninghamella [16]) of 29% and an Activity (Apophysomyces elegans [20]) of 80%.

`Nc1nc(=O)[nH]cc1F` [FLUCYTOSINE] was tested, and the Activity (Rhizopus [1]) was “inactive”, the Activity (Rhizopus arrhizus [2]) was “inactive” and the Activity [3] was “inactive”. The MIC50 (Mucor [4]) was > 64 µg/mL, the Activity (Mucor circinelloides [6]) was “inactive” and the Activity (Cunninghamella [9]) was “inactive”. For the same compound, the Activity (Rhizopus [11]) was 0%, the Activity (Rhizopus arrhizus [12]) was 0% and the Activity [13] was 0%. The Activity (Mucor [14]) was 0%, the Activity (Mucor circinelloides [15]) was 0% and the Activity (Cunninghamella [16]) was 0%.
